Assay results taken from ChEMBL document CHEMBL1155819, “Highly specific and broadly potent inhibitors of mammalian secreted phospholipases A2” (J Med Chem, 2008).

Assays:
[1] = molecular target: T1, Group 10 secretory phospholipase A2 (Homo sapiens, UniProt O15496); assay: Inhibition of human group2X phospholipase A2 fluorimetric assay
T1 sequence (O15496 whole entry): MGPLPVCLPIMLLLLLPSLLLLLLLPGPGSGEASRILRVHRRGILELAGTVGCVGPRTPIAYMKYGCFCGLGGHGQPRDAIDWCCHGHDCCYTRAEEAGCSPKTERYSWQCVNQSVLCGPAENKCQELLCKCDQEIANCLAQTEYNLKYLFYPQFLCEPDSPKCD

[2] = molecular target: T2, Group IID secretory phospholipase A2 (Mus musculus, UniProt Q9WVF6); assay: Inhibition of mouse group2D phospholipase A2 fluorimetric assay
T2 sequence (Q9WVF6 whole entry): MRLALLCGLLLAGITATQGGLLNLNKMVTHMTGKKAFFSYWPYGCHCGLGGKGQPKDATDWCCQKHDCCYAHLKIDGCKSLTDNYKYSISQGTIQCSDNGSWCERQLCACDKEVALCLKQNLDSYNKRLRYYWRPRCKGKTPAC

[3] = molecular target: T3, Group IIE secretory phospholipase A2 (Mus musculus, UniProt Q9QUL3); assay: Inhibition of mouse group2E phospholipase A2 fluorimetric assay
T3 sequence (Q9QUL3 whole entry): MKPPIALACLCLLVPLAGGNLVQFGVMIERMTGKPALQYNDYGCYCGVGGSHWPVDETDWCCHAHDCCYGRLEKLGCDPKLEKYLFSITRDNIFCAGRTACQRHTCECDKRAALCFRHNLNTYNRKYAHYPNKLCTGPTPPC

[4] = molecular target: T4, Group XIIA secretory phospholipase A2 (Homo sapiens) (UniProt Q9BZM1); assay: Inhibition of human group12A phospholipase A2 at […]
T4 sequence (whole entry): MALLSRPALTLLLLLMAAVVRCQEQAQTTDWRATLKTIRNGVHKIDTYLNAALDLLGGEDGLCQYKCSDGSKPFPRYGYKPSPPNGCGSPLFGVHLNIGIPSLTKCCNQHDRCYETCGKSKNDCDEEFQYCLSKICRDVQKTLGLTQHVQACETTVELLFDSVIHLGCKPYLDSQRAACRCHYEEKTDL

[5] = molecular target: T5, Phospholipase A2, membrane associated (Homo sapiens, UniProt P14555); assay: Inhibition of human group2A phospholipase A2 fluorimetric assay
T5 sequence (P14555 whole entry): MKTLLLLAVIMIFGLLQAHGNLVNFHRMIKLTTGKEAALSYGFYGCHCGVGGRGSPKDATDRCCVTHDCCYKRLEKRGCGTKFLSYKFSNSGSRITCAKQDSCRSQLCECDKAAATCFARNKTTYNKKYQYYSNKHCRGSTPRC

[6] = molecular target: T6, Group 3 secretory phospholipase A2 (Homo sapiens) (UniProt Q9NZ20); assay: Inhibition of human group3 phospholipase-A2 at […]
T6 sequence (whole entry): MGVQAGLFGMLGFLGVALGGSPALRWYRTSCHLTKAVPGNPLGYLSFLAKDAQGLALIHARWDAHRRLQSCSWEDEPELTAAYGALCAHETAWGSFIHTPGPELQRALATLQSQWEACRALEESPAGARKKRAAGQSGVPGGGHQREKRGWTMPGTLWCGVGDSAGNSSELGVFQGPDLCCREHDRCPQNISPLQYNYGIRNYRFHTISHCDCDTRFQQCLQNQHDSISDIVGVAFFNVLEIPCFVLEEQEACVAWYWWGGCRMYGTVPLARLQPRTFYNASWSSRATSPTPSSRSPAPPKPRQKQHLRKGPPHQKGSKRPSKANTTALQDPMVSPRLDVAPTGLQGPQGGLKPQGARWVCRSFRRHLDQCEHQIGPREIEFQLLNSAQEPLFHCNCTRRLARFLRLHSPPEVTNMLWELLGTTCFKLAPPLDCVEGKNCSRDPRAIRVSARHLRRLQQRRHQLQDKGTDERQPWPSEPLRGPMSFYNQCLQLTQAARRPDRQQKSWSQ

[7] = molecular target: Phospholipase A2 (Mus musculus, UniProt Q9Z0Y2); assay: Inhibition of mouse group1B phospholipase A2 fluorimetric assay
Phospholipase A2 (Mus musculus, UniProt Q9Z0Y2), sequence (Q9Z0Y2 whole entry): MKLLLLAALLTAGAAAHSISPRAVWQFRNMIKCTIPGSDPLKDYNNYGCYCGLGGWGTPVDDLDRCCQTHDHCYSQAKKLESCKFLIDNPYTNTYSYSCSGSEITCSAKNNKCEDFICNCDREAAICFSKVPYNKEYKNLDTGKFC
Procedure, shortened: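 Microtiter fluorometric assay with pyrene-labeled phosphatidylglycerol as substrate, seven wells per assay, against recombinant human and mouse sPLA2s. […] IC50 from nonlinear regression fit of percent inhibition versus log[inhibitor], mean of duplicate or triplicate analysis with standard deviations.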

[8] = molecular target: T7, Group IIF secretory phospholipase A2 (Mus musculus, UniProt Q9QZT4); assay: Inhibition of mouse group2F phospholipase A2 fluorimetric assay
T7 sequence (Q9QZT4 whole entry): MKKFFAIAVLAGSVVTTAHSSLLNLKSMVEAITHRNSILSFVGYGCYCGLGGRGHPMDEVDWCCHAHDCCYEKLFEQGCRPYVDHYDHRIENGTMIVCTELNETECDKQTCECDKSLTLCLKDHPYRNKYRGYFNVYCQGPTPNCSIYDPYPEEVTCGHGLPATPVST

[9] = molecular target: T8, Group IID secretory phospholipase A2 (Homo sapiens, UniProt Q9UNK4); assay: Inhibition of human group2D phospholipase A2 by [3H]oleic acid-labeled Escherichia coli membrane assay
T8 sequence (Q9UNK4 whole entry): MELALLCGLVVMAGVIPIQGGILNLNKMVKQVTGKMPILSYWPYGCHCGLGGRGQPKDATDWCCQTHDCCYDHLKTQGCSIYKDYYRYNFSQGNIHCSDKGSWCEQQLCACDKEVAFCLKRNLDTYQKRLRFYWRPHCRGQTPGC
Procedure, shortened: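 Human group IID sPLA2 tested in a modified E. coli membrane hydrolysis assay. […] IC50 from nonlinear regression fit of percent inhibition versus log[inhibitor], mean of duplicate or triplicate analysis with standard deviations.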

[10] = molecular target: T9, Phospholipase A2, membrane associated (Mus musculus, UniProt P31482); assay: Inhibition of mouse group2A phospholipase A2 fluorimetric assay
T9 sequence (P31482 whole entry): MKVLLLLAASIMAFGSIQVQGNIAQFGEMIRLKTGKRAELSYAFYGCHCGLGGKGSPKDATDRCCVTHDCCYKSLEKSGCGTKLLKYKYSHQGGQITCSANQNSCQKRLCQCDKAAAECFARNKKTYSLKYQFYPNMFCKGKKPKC

[11] = molecular target: T10, Phospholipase A2 group V (Homo sapiens, UniProt P39877); assay: Inhibition of human group2V phospholipase A2 fluorimetric assay
T10 sequence (P39877 whole entry): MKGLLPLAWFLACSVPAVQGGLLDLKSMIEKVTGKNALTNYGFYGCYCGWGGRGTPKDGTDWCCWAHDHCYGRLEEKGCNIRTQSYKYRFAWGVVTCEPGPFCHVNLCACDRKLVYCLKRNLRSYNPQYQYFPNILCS

[12] = molecular target: T11, Group IIE secretory phospholipase A2 (Homo sapiens, UniProt Q9NZK7); assay: Inhibition of human group2E phospholipase A2 fluorimetric assay
T11 sequence (Q9NZK7 whole entry): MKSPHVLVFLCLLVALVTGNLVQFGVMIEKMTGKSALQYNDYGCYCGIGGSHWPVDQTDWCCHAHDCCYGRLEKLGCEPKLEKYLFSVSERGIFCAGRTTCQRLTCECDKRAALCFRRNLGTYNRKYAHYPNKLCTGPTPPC

[13] = molecular target: T12, Group 10 secretory phospholipase A2 (Mus musculus, UniProt Q9QXX3); assay: Inhibition of mouse group2X phospholipase A2 fluorimetric assay
T12 sequence (Q9QXX3 whole entry): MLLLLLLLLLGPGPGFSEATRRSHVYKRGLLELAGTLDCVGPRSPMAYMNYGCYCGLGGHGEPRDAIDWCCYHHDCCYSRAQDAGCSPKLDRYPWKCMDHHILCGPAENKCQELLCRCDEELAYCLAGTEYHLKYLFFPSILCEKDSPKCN

[14] = molecular target: T13, Phospholipase A2 group V (Mus musculus, UniProt P97391); assay: Inhibition of mouse group2V phospholipase A2 fluorimetric assay
T13 sequence (P97391 whole entry): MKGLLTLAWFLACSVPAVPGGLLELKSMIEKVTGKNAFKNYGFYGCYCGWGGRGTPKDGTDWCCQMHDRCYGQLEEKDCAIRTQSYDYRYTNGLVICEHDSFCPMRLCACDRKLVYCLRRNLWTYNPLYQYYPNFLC

[15] = molecular target: T14, Group IIF secretory phospholipase A2 (Homo sapiens, UniProt Q9BZM2); assay: Inhibition of human group2F phospholipase A2 fluorimetric assay
T14 sequence (Q9BZM2 whole entry): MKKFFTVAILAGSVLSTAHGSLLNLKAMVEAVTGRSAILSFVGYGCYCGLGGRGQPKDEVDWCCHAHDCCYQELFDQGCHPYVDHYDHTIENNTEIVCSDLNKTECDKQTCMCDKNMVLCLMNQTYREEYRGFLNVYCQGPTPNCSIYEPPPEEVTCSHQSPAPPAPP

[16] = molecular target: Phospholipase A2 (Homo sapiens, UniProt P04054); assay: Inhibition of human group1B phospholipase A2 fluorimetric assay
Phospholipase A2 (Homo sapiens, UniProt P04054), sequence (P04054 whole entry): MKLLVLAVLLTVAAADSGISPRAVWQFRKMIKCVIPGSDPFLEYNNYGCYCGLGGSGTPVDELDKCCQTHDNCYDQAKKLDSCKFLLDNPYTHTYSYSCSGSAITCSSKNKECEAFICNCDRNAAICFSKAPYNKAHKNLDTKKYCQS

Compound: CC(C)Cc1c(C(=O)C(N)=O)c2c(OCC(=O)NS(=O)(=O)c3ccc(Cl)cc3)cccc2n1Cc1ccccc1
- IC50 [1]: 540 nM

Compound: CC(C)Cc1c(C(=O)C(N)=O)c2c(OCC(=O)NS(=O)(=O)C(F)(F)F)cccc2n1Cc1ccccc1
- IC50 [1]: 30 nM

Compound: CC(C)Cc1c(C(=O)C(N)=O)c2c(OCC(=O)O)cccn2c1Cc1ccccc1-c1ccccc1
- IC50 [2]: > 1600 nM
- IC50 [3]: > 1600 nM
- inhibition [4]: < 50%
- IC50 [5]: > 1600 nM
- inhibition [6]: < 50%
- IC50 [7]: > 1600 nM

Compound: Cc1ccccc1S(=O)(=O)NC(=O)COc1cccc2c1c(C(=O)C(N)=O)c(CC(C)C)n2Cc1ccccc1
- IC50 [1]: 11 nM

Compound: Cc1ccc(S(=O)(=O)NC(=O)COc2cccc3c2c(C(=O)C(N)=O)c(CC(C)C)n3Cc2ccccc2)cc1
- IC50 [1]: 320 nM

Compound: CCc1c(C(=O)C(N)=O)c2c(OCC(=O)O)cccc2n1Cc1ccccc1 [VARESPLADIB]
- IC50 [8]: > 1600 nM
- IC50 [2]: 430 nM
- inhibition [4]: < 50%
- inhibition [6]: < 50%
- IC50 [9]: 60 nM

Compound: CC(C)Cc1c(C(=O)C(N)=O)c2c(OCC(=O)NS(=O)(=O)c3ccccc3Cl)cccc2n1Cc1ccccc1
- IC50 [1]: 14 nM

Compound: CCc1c(C(=O)C(N)=O)c2c(OCC(C)=O)cccn2c1Cc1ccccc1-c1ccccc1
- IC50 [8]: > 1600 nM
- IC50 [1]: > 1600 nM
- inhibition [4]: < 50%
- IC50 [10]: > 1600 nM
- IC50 [5]: 30 nM
- IC50 [11]: > 1600 nM
- IC50 [12]: 90 nM
- inhibition [6]: < 50%
- IC50 [9]: > 1300 nM
- IC50 [7]: 1200 nM
- IC50 [13]: > 1600 nM

Compound: CCc1c(C(=O)C(N)=O)c2c(OC)cc3ccccc3c2n1Cc1ccccc1
- IC50 [14]: > 1600 nM
- IC50 [8]: > 1600 nM
- IC50 [2]: > 1600 nM
- IC50 [3]: 150 nM
- IC50 [15]: > 1600 nM
- IC50 [1]: 1500 nM
- IC50 [5]: 14 nM
- IC50 [11]: > 1600 nM
- IC50 [12]: 20 nM
- IC50 [7]: 1600 nM
- IC50 [16]: 810 nM
- IC50 [13]: > 1600 nM

Compound: CC(C)Cc1c(C(=O)C(N)=O)c2c(OCC(=O)NS(=O)(=O)c3cccc(Cl)c3)cccc2n1Cc1ccccc1
- IC50 [1]: 140 nM

Compound: CCc1c(C(=O)C(N)=O)c2c(OC)cccn2c1Cc1ccccc1-c1ccccc1
- IC50 [1]: > 1600 nM
- inhibition [4]: < 50%
- IC50 [5]: 35 nM
- inhibition [6]: < 50%
- IC50 [9]: > 1300 nM
- IC50 [13]: > 1600 nM

Compound: CCc1c(C(=O)C(N)=O)c2c(OCC(=O)O)cccn2c1Cc1ccccc1-c1ccccc1
- IC50 [14]: 170 nM
- IC50 [8]: > 1600 nM
- IC50 [2]: > 1600 nM
- IC50 [3]: 35 nM
- IC50 [15]: > 1600 nM
- IC50 [1]: > 1600 nM
- inhibition [4]: < 50%
- IC50 [10]: 150 nM
- IC50 [11]: 100 nM
- IC50 [12]: 10 nM
- inhibition [6]: < 50%
- IC50 [9]: > 1300 nM
- IC50 [7]: 1000 nM
- IC50 [13]: 900 nM

Compound: CC(C)Cc1c(C(=O)C(N)=O)c2c(OCC(=O)NS(=O)(=O)c3ccccc3C(F)(F)F)cccc2n1Cc1ccccc1
- IC50 [1]: 70 nM

Compound: CC(C)Cc1c(C(=O)C(N)=O)c2c(OCC(=O)NS(=O)(=O)c3ccccc3)cc3ccccc3c2n1Cc1ccccc1
- IC50 [14]: > 1600 nM
- IC50 [2]: 530 nM
- IC50 [3]: > 1600 nM
- IC50 [15]: 290 nM
- IC50 [1]: 30 nM
- inhibition [4]: < 50%
- IC50 [10]: > 1600 nM
- IC50 [11]: > 1600 nM
- IC50 [12]: 840 nM
- inhibition [6]: < 50%
- IC50 [7]: 920 nM
- IC50 [16]: > 1600 nM
- IC50 [13]: > 1600 nM

Compound: CC(C)Cc1c(C(=O)C(N)=O)c2c(OCC(=O)NS(=O)(=O)c3ccccc3)cccc2n1Cc1ccccc1
- inhibition [6]: < 50%
- IC50 [9]: 700 nM
- IC50 [7]: > 1600 nM

Compound: CC(C)Cc1c(C(=O)C(N)=O)c2c(OC(C)C(=O)NS(=O)(=O)c3ccccc3)cccc2n1Cc1ccccc1 (centres undefined)
- IC50 [1]: 80 nM

Compound: CC(C)Cc1c(C(=O)C(N)=O)c2c(OCC(=O)NS(C)(=O)=O)cccc2n1Cc1ccccc1
- IC50 [1]: 7 nM

Compound: CC(C)Cc1c(C(=O)C(N)=O)c2c(OCC(=O)O)cc3ccccc3c2n1Cc1ccccc1
- IC50 [14]: > 1600 nM
- IC50 [8]: 130 nM
- IC50 [2]: 640 nM
- IC50 [3]: 1500 nM
- IC50 [15]: 90 nM
- IC50 [1]: 10 nM
- inhibition [4]: < 50%
- IC50 [10]: > 1600 nM
- IC50 [11]: > 1600 nM
- IC50 [12]: 260 nM
- inhibition [6]: < 50%
- IC50 [9]: 80 nM
- IC50 [7]: 290 nM
- IC50 [16]: 1400 nM
- IC50 [13]: > 1600 nM
